Experimental findings from PubChem BioAssay are described below.

Calls of active or inactive are those of the source.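 Rule for the calls, unless noted: active = visually confirmed hit in the image check and inhibition above 20%; inconclusive = visually confirmed hit but inhibition not above 20%; inactive = no visual hit in the image check.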

Assay [1] is described as follows: inhibitors of TNFa-induced NFkB p65 translocation, primary screen, imaging, HUVEC, MLSMR starter and 10KST1 sets (AID 438;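 active = inhibition above 20% together with a positive visual image hit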;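 note: compound added about 3h40 before a 20 min TNFalpha stimulation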;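 for inhibition: signal is the nuclear over cytoplasmic p65 intensity ratio per well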). The settings on record: HUVEC TNFa-induced p65 nuclear translocation; cell count: measured here: nuclei count (cytotoxicity indicator), at 2.08 µM; inhibition: at 2 µM, stronger effect = higher value, 0% TNFa-plus-vehicle, 100% no-TNFa wells.
Assay [2] in a line: reduction of polyQ htt aggregates in cells – imaging, exon1htt(103Q)mCFP cells, high-content imaging, primary screen (AID 483;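 active = visual image review flags a hit and inhibition of aggregation exceeds 20%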;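 note: compound exposure lasted 3 days before fixation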;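 for nuclei count: percent of the per-plate median nuclei count of sample wells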). The conditions noted are these: exon1htt(103Q)mCFP cell line, aggregate imaging, at 2 µM; inhibition of aggregation: stronger effect = higher value; nuclei count: measured here: cell count, toxicity.
Assay [3] in a line: endothelial E-selectin expression blockers – imaging, HUVEC, immunofluorescence, MLSMR starter and 10KST1 sets, primary screen (AID 487).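 For inhibition: signal is fraction of cell area covered by stained E-selectin grains.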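 For nuclei count: 100% = median nuclei count of all wells on the same plate.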 The settings on record: HUVEC TNFalpha-induced E-selectin immunofluorescence imaging, at 2 µM; inhibition: stronger effect = higher value; nuclei count: measured here: cell number, toxicity.
Assay [4] deals with Voltage-gated potassium channel subunit beta-2 (Rattus norvegicus) (UniProt P62483). The experiment in a line: inhibitors of rat Kvbeta2 reductase activity – biochemical, NADPH fluorescence, primary screen (AID 622;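 active = fluorescence slope higher than the sample average by over 3 SD, cut at about -0.22 in these data, passing the limit was not always enough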;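 note: slope of raw intensity against log time taken from 70 to 1610 s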). The settings on record: recombinant KvBeta, 4-cyanobenzaldehyde reduction, at 10 µM, stronger effect = higher value.
Sequence of Voltage-gated potassium channel subunit beta-2 (Rattus norvegicus) (P62483 whole entry, looked up): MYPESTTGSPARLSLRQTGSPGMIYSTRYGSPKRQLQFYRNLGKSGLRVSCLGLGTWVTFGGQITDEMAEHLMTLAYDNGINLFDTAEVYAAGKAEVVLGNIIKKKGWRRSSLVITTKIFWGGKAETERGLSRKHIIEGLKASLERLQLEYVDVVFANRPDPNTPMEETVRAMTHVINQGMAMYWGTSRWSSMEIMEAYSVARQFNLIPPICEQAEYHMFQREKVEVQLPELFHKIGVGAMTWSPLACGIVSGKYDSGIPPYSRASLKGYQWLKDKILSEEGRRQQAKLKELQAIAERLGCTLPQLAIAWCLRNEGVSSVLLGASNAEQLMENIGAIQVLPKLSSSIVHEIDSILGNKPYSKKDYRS
The target is the same in assay [5]. Kind of assay: enhancers of rat Kvbeta2 NADPH turnover – biochemical, NADPH fluorescence, primary screen (AID 623;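 active = NADPH fluorescence slope more negative than the mean of all samples by about 3 SD, 99.7% confidence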;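 note: fluorescence intensity change per second fitted from 20 to 320 s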). The settings on record: Recombinant KvBeta, NADPH fluorescence decrease slope, 10 min; at 10 µM; stronger effect = lower value.
Assay [6] has as its target Alpha-2C adrenergic receptor (Homo sapiens) (UniProt P18825). Kind of assay: compounds altering alpha2C-coupled GIRK flux – cell-based, HEK293 alpha2C/GIRK1/2, thallium flux, primary screen (AID 624;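 active = fluorescence slope after compound addition differing from the mean of all screened samples at 99.7% confidence, in either direction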;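 note: slope of fluorescence ratio to pre-addition baseline per second over 15 to 24 s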). The conditions noted are these: thallium flux BTC fluorescence, at 10 µM, actives lie on both sides.
Assay [7] in a line: inhibitors of larval lipid processing in zebrafish, primary screen, whole organism, PED6 fluorescence, gall bladder and intestine (AID 686;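 active = a full or partial loss of lipid-probe fluorescence in the fish gall bladder, intestine or both, judged by eye; inactive = no fluorescence loss, or compound toxic to the fish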;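 note: larvae 5 to 7 days old with five fish per well; signal comes from phospholipase A2 cleavage of quenched PED6 carried via bile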). The conditions noted are these: Zebrafish larvae PED6 lipid processing, fluorescence scoring; screened at 20 µM (by protocol). The method in brief: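 system = live zebrafish larvae aged 5-7 days, whole organism | probe or stimulus = ingested quenched lipid PED6 at 100 nM | doses = 20 µM single dose | timing = overnight exposure | detection = fluorescence microscopy with visual scoring of gall bladder and intestine | read-out = visual per-well fluorescence inhibition score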

Assay [8] can be described thus: blockers of RIG-like receptor reporter activation – cell-based, Sendai virus stimulus, luciferase, 10K MLSCN set, TLR/RLR signaling modifier project, primary screen (AID 602276;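 active = inhibition at or above 50% at 10 µM; inactive = inhibition below 50%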;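 note: firefly luciferase from ISG56 promoter only with Renilla not read in this screen; 0% = Sendai virus plus DMSO and 100% = medium plus DMSO without virus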). The settings on record: HEK293 RL24 IRF3 luciferase reporter, at 10 µM, stronger effect = higher value.
A short description of assay [9]: TLR3 IRF3 reporter activation blockers – cell-based, poly I:C stimulus, luciferase, 10K MLSCN set, primary screen (AID 602277;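 active = inhibition of the reporter signal at or above 50%; inactive = inhibition below 50%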). The settings on record: HEK293-TLR3 RL24 IRF3 luciferase reporter, at 10 µM, stronger effect = higher value.

Sequence of Alpha-2C adrenergic receptor (Homo sapiens) (P18825 whole entry, looked up): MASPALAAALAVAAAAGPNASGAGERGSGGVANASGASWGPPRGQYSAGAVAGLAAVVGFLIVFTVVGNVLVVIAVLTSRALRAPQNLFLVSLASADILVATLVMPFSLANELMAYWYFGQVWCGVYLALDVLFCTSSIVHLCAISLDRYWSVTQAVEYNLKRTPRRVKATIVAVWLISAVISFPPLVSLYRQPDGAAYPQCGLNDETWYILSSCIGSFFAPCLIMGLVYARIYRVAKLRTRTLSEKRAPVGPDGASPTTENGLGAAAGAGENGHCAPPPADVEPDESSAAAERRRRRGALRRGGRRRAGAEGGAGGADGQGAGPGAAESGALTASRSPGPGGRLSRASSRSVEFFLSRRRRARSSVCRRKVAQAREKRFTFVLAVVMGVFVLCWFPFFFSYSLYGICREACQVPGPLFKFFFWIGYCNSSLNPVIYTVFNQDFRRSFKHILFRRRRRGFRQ

With `CN(C)c1nc(Oc2ccc(N)cc2)nc(N(C)C)n1`, in assay [1], the cell count came to 362. The inhibition in assay [1] is 2.1% (inactive); in assay [3], 27% (inactive); in assay [8], -1.54% (inactive); in assay [9], -2.53% (inactive). Besides, the inhibition of aggregation in assay [2] is 15.5% (inactive). The nuclei count in [2] was determined as 94.2%; in [3], 92%. Besides, the fluorescence slope in assay [4] is -0.379 (inactive). Moreover, in assay [5], the NADPH fluorescence slope is -7.9e-05 (inactive). For the same compound, the slope in assay [6] is 0.00462 (inactive). For the same compound, in assay [7], the call was inactive.
Regarding `Cc1cc(C)c(NC2=NCC(=O)N2C2CCCCC2)c(C)c1`, the cell count in assay [1] is 638. In addition, the inhibition is -2.2% (inactive) in assay [1], -32.7% (inactive) in [3], -0.88% (inactive) in assay [8] and -0.177% (inactive) in assay [9]. Also, the inhibition of aggregation in assay [2] was 5.3% (inactive). Besides, the values for the nuclei count in [2] and in assay [3] were 122% and 114%, respectively. For the same compound, in assay [4], the fluorescence slope is -0.389 (inactive). For the same compound, in assay [5], the NADPH fluorescence slope is 1.7e-05 (inactive). Moreover, the slope in assay [6] is 0.00607 (inactive). In addition, the call in [7] was inactive.
Regarding `Cc1cc(C)nc(SCc2ccc3nonc3c2)n1`, in assay [1], the cell count turned out to be 634. The inhibition in [1] is -4.3% (inactive); in assay [3], 12.3% (inactive); in assay [8] it was 8.18% (inactive); in assay [9], 10.6% (inactive). For the same compound, the inhibition of aggregation in assay [2] was -20.5% (inactive). The nuclei count in assay [2] is 114%; in assay [3] it was 97.4%. The fluorescence slope in assay [4] is -0.282 (inactive). Besides, in assay [5], the NADPH fluorescence slope is -1.3e-05 (inactive). The slope in assay [6] is 0.00664 (inactive). The outcome in assay [7] is “inactive; toxic”.
As for `Cc1nn(Cc2ccccc2)c2c1C(c1ccncc1)C(C#N)=C(N)O2` (stereo unspecified), the cell count in [1] was determined as 273. Moreover, the inhibition in assay [1] was -1.3% (inactive); in [3], -58.9% (inactive); in [8], 2.54% (inactive); in assay [9] it was 0.489% (inactive). Also, the inhibition of aggregation in assay [2] was 17.9% (inactive). The nuclei count turned out to be 62.3% in [2] and 97.3% in [3]. Moreover, the fluorescence slope in [4] is -0.381 (inactive). Also, in assay [5], the NADPH fluorescence slope was -5.9e-05 (inactive). In assay [6], the slope is 0.0052 (inactive). In assay [7], the call was inactive.
`CCOCC(O)CS(=O)Cc1ccccc1` (stereo unspecified): the cell count in assay [1] was 343. Moreover, the inhibition in assay [1] was -7.4% (inactive); in assay [3], -38.6% (inactive); in assay [8], 8.68% (inactive); in assay [9], 14.1% (inactive). Further, the inhibition of aggregation in assay [2] was 4.7% (inactive). Also, the nuclei count in assay [2] stood at 99.4%; in [3] it was 126%. In addition, in assay [4], the fluorescence slope is -0.358 (inactive). Further, the NADPH fluorescence slope in [5] is -6.9e-05 (inactive). Besides, in assay [6], the slope is 0.00589 (inactive). In assay [7], the compound was called inactive.
Turning to `CC(=O)Nc1c(O)[nH]c2ccccc12`, the cell count in assay [1] came to 566. Moreover, the inhibition was -25.9% (inactive) in [1], -5.9% (inactive) in assay [3], 10.4% (inactive) in assay [8] and 16.8% (inactive) in [9]. For the same compound, in assay [2], the inhibition of aggregation is -9.8% (inactive). Besides, the nuclei count worked out at 98.9% in assay [2] and 102% in assay [3]. The fluorescence slope in assay [4] is -0.414 (inactive). For the same compound, the NADPH fluorescence slope in assay [5] is -5.4e-05 (inactive). For the same compound, in assay [6], the slope is 0.00575 (inactive). The result in [7] was inactive.
Consider `COc1cc(-c2nc(S(=O)(=O)c3ccc(C)cc3)c(N(C)C)o2)cc(OC)c1OC`, for which the cell count in assay [1] came out at 432. Also, the inhibition is -6.3% (inactive) in assay [1], -57% (inactive) in [3], -11.7% (inactive) in [8] and -7.3% (inactive) in [9]. Besides, in assay [2], the inhibition of aggregation was -5.1% (inactive). Further, the nuclei count in assay [2] is 105%; in assay [3], 108%. In assay [4], the fluorescence slope was -0.386 (inactive). Moreover, the NADPH fluorescence slope in [5] is -9.2e-05 (inactive). For the same compound, the slope in [6] is 0.00686 (inactive). Moreover, the result in assay [7] was inactive.
On to `Cc1nnc(NC(=O)CCC(=O)N2CCC(C)CC2)s1`, for which the cell count in assay [1] came to 355. Further, the inhibition was -2% (inactive) in [1], -84.2% (inactive) in assay [3], 12.2% (inactive) in [8] and 14% (inactive) in [9]. The inhibition of aggregation in assay [2] is -13.9% (inactive). In addition, the nuclei count in [2] amounted to 119%; in [3], 120%. In addition, in assay [4], the fluorescence slope is -0.465 (inactive). Further, the NADPH fluorescence slope in assay [5] was -4.6e-05 (inactive). Further, the slope in assay [6] is 0.0059 (inactive). Further, the outcome in assay [7] was inactive.
With `O=C(CN(c1ccc(F)cc1)S(=O)(=O)c1ccc2c(c1)OCCO2)Nc1cccnc1`, the cell count in assay [1] amounted to 757. Also, the inhibition in assay [1] is 1.6% (inactive); in assay [3], -19.1% (inactive); in assay [8], 7.14% (inactive); in [9] it was 18.5% (inactive). Further, in [2], the inhibition of aggregation is 7% (inactive). Further, the nuclei count in assay [2] was 93.5%; in [3], 111%. Moreover, the fluorescence slope in [4] is -0.453 (inactive). Further, the NADPH fluorescence slope in [5] is -4.5e-05 (inactive). For the same compound, in assay [6], the slope is 0.00513 (inactive). Further, the result in [7] was inactive.
Regarding `COc1ccc(CN(CC(=O)NCC2CCCO2)C(=O)CCC(=O)Nc2cc(C)on2)cc1` (stereo unspecified), in assay [1], the cell count was 242. In addition, the inhibition in assay [1] was 7.6% (inactive); in [3], 13.1% (inactive); in assay [8], -9.53% (inactive); in assay [9] it was -6.1% (inactive). Moreover, the inhibition of aggregation in [2] is 7.1% (inactive). Further, the nuclei count in [2] amounted to 89.3%; in assay [3], 104%. In [4], the fluorescence slope is -0.399 (inactive). In assay [5], the NADPH fluorescence slope was -1.6e-05 (inactive). The slope in [6] is 0.00463 (inactive). Further, the call in assay [7] was inactive.
As to `CC(=O)Nc1nnc(SCC(=O)NCC2CCCO2)s1` (stereo unspecified), in assay [1], the cell count worked out at 415. Further, the inhibition in assay [1] was 6% (inactive); in assay [3], -123% (inactive); in assay [8], -10.9% (inactive); in assay [9], -9.89% (inactive). Moreover, the inhibition of aggregation in assay [2] was -1.3% (inactive). Also, the nuclei count was determined as 102% in [2] and 110% in assay [3]. In [4], the fluorescence slope was -0.413 (inactive). Besides, in [5], the NADPH fluorescence slope was -3.1e-05 (inactive). The slope in assay [6] was 0.00542 (inactive). Also, the result in assay [7] was inactive.
For the compound `COc1cc(S(=O)(=O)NC2CCCCC2C)ccc1Cl` (stereo unspecified), the cell count in assay [1] worked out at 691. Besides, the inhibition is 4.8% (inactive) in [1], -69.9% (inactive) in assay [3], -3.61% (inactive) in assay [8] and -3.48% (inactive) in assay [9]. Moreover, the inhibition of aggregation in [2] is -2% (inactive). Besides, the figures for the nuclei count in [2] and in assay [3] were 114% and 106%, respectively. In [4], the fluorescence slope was -0.411 (inactive). In [5], the NADPH fluorescence slope was 2.4e-05 (inactive). Besides, the slope in assay [6] was 0.00366 (inactive). Besides, the outcome in [7] was inactive.
With `Cc1cccc(NC(=O)CC2CCC2)c1`, the cell count in assay [1] was found to be 362. Moreover, the inhibition is -4.1% (inactive) in assay [1], 40.7% (inactive) in assay [3], 3.07% (inactive) in assay [8] and -0.215% (inactive) in [9]. The inhibition of aggregation in [2] was 3% (inactive). The values for the nuclei count in [2] and in assay [3] were 97.1% and 71.8%, respectively. Also, the fluorescence slope in assay [4] was -0.435 (inactive). Further, in assay [5], the NADPH fluorescence slope is -2.3e-05 (inactive). Further, the slope in assay [6] is 0.00515 (inactive). Further, the result in assay [7] was inactive.
